Assay outcomes deposited in PubChem by Broad Institute.
rRNA inh HTS = reduced GFP signal of wild-type E. coli, primary screen, bacterial rRNA inhibitor project, GFP/RFP fluorescence, OD600, single point; E. coli WT GFP vs humanized-ribosome RFP mutants, 24 h; stronger effect = lower value; DMSO median 0, no signal -100; GFP signal change (wild-type ribosome), % (concentration not given with the values); 1.6% of 350,000 active; AID 720706, 2013;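 active means significant combined selectivity score with lowered wild-type GFP, culture density cut under 30%, mutant RFP and density less affected; inactive means any of these conditions unmet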
Cneo AK release = Cryptococcus neoformans cell lysis inducers, primary screen, AK release luminescence, single concentration | lysis activity, % at 15 µM | 0.2% of 360,000 active | AID 651654, 2012 | C. neoformans lysis, adenylate kinase release luminescence, 4 h; normalised: neutral wells 0, clomiphene wells 100;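 active means mean lysis activity across replicates of at least 80%, whatever share of replicates individually reach that level; inactive means mean lysis activity below 80%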
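Test system: log-phase Cryptococcus neoformans yeast cells; Quantity: yeast cell density of 5 × 10^6 cells/mL; Buffer or medium: YPD; Doses: single compound concentration per well; Timing: 4 h at 37 °C static, read 1 h later; Measured by: AK luminescence; Read-out basis: lysis from increased AK signal; Control set: Clomiphene as positive control.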
DENV2 CPE = inhibitors of DENV2 cytopathic effect, primary screen, cell-based, plate reader, single concentration. 1.7% of 350,000 active. CPE inhibition, % at 9.99 µM. DENV2-infected cells, cytopathic effect rescue; in the data active means CPE inhibition above about 20%, passing the limit was not always enough; tested in BHK-21 cells
E-selectin induc = E-selectin induction in HUVECs, primary screen, imaging, HUVEC, immunofluorescence imaging, single point | normalized: neutral wells 0, TNF-alpha wells 100 | 0.37% of 260,000 active | activation, % at 7.58 µM | P16581;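 active means mean E-selectin-positive cell signal at least 10% of the positive control, reached in at least 60% of replicates, without over 20% cell loss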
Target sequence (P16581 whole entry, looked up): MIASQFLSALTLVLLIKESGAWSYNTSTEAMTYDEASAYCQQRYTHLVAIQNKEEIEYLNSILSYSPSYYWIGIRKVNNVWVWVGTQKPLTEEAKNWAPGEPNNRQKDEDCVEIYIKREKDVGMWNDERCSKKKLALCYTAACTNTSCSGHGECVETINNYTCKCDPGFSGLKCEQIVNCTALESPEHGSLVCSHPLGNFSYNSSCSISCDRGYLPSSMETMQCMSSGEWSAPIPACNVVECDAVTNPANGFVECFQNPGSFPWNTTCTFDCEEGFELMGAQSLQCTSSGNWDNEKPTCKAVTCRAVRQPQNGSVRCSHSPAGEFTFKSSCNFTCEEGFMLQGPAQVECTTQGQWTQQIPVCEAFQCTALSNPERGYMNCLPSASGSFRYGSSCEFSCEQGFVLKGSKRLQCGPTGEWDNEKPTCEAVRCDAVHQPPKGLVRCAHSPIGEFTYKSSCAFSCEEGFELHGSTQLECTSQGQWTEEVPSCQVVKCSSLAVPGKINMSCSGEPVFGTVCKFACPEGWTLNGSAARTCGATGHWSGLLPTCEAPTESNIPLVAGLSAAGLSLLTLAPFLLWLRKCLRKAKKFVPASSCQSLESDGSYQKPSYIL
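Test system: HUVEC; input: 3,000 HUVEC/well; measured by: immunofluorescence imaging; read-out: % PE-positive cells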
miR-122 sensor = miR-122 Renilla sensor signal increase in Huh7, primary screen, miR-122 inhibitor project, cell-based, single point, plate reader; Huh7 miR-122 Renilla luciferase sensor, 48 h; neutral wells = 0, positive control = 100; activation (reporter increase), % at 12.5 µM; 0.3% of 340,000 active;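 active means mean replicate activation score at least 90 and every replicate individually at or above 90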;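 further: higher luciferase means less miR-122 activity so hits act as miR-122 inhibitors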
Of the large screens only hits and unclear results are named; the others gave an inactive call; ! = repeats disagree; [ ] = remark or other dose. Rows were chosen to be rich in hits. Some 3.1% of all compounds tested hit in one or more screens of this group.

COc1ccc(NS(=O)(=O)c2ccc(Cl)c(NC(=O)c3ccccc3F)c2)cc1	rRNA inh HTS -13
CN(C)CC(=O)N[C@H]1CC[C@H](CCn2cc(C3CCCCC3)nn2)O[C@H]1CO	DENV2 CPE 41
Cc1occc1C(=O)N1CCCC(N2CCN(c3ccccc3F)CC2)C1 (centres undefined)	DENV2 CPE 26
COC(=O)C[C@@H]1C[C@@H]2c3cc(NC(=O)CN(C)C)ccc3O[C@@H]2[C@H](CO)O1	none
C[C@@H]1CN([C@@H](C)CO)C(=O)c2cc(NS(=O)(=O)c3cccs3)ccc2O[C@@H](C)CCCCO[C@@H]1CN(C)Cc1ccc2c(c1)OCO2	none
COc1ccc2c3c(n(C)c2c1)[C@@H](CO)N(C(C)=O)CC31CCN(C(=O)c2cnccn2)CC1	DENV2 CPE 23 (no result: Cneo AK release, miR-122 sensor)
C[C@H]1CN([C@@H](C)CO)C(=O)c2cccc(NS(=O)(=O)c3ccccc3)c2O[C@@H]1CN(C)Cc1ccc(Cl)c(Cl)c1	DENV2 CPE 85 (no result: E-selectin induc)
Cc1ccc(S(=O)(=O)Nc2cccc3c2O[C@@H](CN(C)Cc2ccc(Cl)c(Cl)c2)[C@H](C)CN([C@H](C)CO)C3=O)cc1	miR-122 sensor 110[16.7 µM]
CCOC(=O)c1ccc(-n2ccnc2)c(NC(=O)c2ccc(C(C)(C)C)cc2)c1	E-selectin induc inconclusive (no result: rRNA inh HTS, Cneo AK release, DENV2 CPE)
O=C(NC(=S)NC1CCCCCCCCCCC1)c1cccnc1	none (no result: rRNA inh HTS, DENV2 CPE, E-selectin induc)
CCSc1nc2ccccc2c(=O)n1Cc1ccc(F)cc1	rRNA inh HTS -19 (no result: Cneo AK release, miR-122 sensor)
CO[C@H]1CN(C)C(=O)c2cc(NS(=O)(=O)c3ccc(-c4ccccc4)cc3)ccc2OC[C@H](C)NC[C@@H]1C	DENV2 CPE 23
Cc1ccc(CNC(=O)C2CCN(S(=O)(=O)c3ccc4c(c3)CC(C)N4C(=O)C3CC3)CC2)cc1 (centres undefined)	rRNA inh HTS -28 (no result: E-selectin induc)
COc1ccc(-c2nc(C#N)c(N3CCCCC3)o2)cc1	none (no result: E-selectin induc)
O=C(NCc1ccccc1)c1ccc2c(c1)OCCO2	none (no result: rRNA inh HTS, DENV2 CPE, E-selectin induc)
C[C@@H]1CN([C@H](C)CO)C(=O)Cc2cc(NC(=O)Nc3ccc4c(c3)OCO4)ccc2O[C@H]1CN(C)Cc1ccc(Cl)c(Cl)c1	E-selectin induc 300
O=C1c2ccccc2C(c2nnnn2Cc2ccccc2)N1Cc1ccc(F)cc1 (centres undefined)	none (no result: Cneo AK release, miR-122 sensor)
Cc1onc(-c2ccccc2)c1-c1nnc(-c2ccccc2C(F)(F)F)o1	rRNA inh HTS -20
O=C(C=C=Nc1ccccc1)C(=O)N=C=Cc1ccccc1	rRNA inh HTS -30.7
CC(C)(C)OC(=O)NCCc1nnc(SCc2ccccc2)o1	none (no result: E-selectin induc)
COc1ccc(CCCC(=O)N/N=C\c2cccs2)cc1	rRNA inh HTS -23 (no result: Cneo AK release, miR-122 sensor)
COc1cccc(NC(=O)N[C@@H]2CC[C@@H](CC(=O)N3CCN(C)CC3)O[C@@H]2CO)c1	none (no result: miR-122 sensor)
O=C1c2ccccc2C(c2nnnn2Cc2ccccc2)N1Cc1ccc2c(c1)OCO2 (centres undefined)	rRNA inh HTS -27 (no result: Cneo AK release, miR-122 sensor)
COc1cccc(-c2ccc([C@@H]3[C@@H](CO)N4CCCCN(S(=O)(=O)c5cccs5)C[C@@H]34)cc2)c1	none
COc1ccc2c3c(n(C)c2c1)[C@@H](CO)N(C(=O)Cc1ccccc1)CC31CCN(C)CC1	none (no result: Cneo AK release, miR-122 sensor)
O=S(=O)(Nc1ccncc1)c1ccccc1	none (no result: rRNA inh HTS, DENV2 CPE, E-selectin induc)
O=C1N[C@@H](Cc2ccccc2)COCc2cn(nn2)CC[C@H]1Cc1ccccc1	none (no result: miR-122 sensor)
O=C(NC(=S)NC1CCCC1)c1ccccc1	rRNA inh HTS -26 (no result: E-selectin induc, miR-122 sensor)
CO[C@@H]1CN(C)C(=O)c2cc(NS(C)(=O)=O)ccc2OC[C@H](C)N(CCC(F)(F)F)C[C@@H]1C	none
COC(=O)c1cc(NC(=O)Nc2cccc(Cl)c2)ccc1Cl	rRNA inh HTS -51 (no result: E-selectin induc)
CC(=O)c1ccc(NC(=O)c2ccc(CSc3ccccc3)o2)cc1	rRNA inh HTS -31 (no result: Cneo AK release, E-selectin induc, miR-122 sensor)
COc1cccc(NC(=O)N[C@H]2C=C[C@@H](CC(=O)N3CCOCC3)O[C@@H]2CO)c1	none (no result: miR-122 sensor)
CCOC(=O)C1=C(C)NC2=C(C(=O)c3ccccc32)C1c1ccc(O)cc1 (centres undefined)	none (no result: rRNA inh HTS, Cneo AK release, DENV2 CPE, miR-122 sensor)
C[C@@H]1CCCCO[C@@H](CN(C)Cc2ccccc2)[C@@H](C)CN([C@@H](C)CO)C(=O)c2cc(NC(=O)C3CCCCC3)ccc2O1	DENV2 CPE 27
O=C(Nc1ccc(F)cc1)c1ccc(CSc2ccc(Cl)cc2)o1	rRNA inh HTS -32 (no result: E-selectin induc)
CN(C)C(=O)C[C@@H]1C[C@@H]2c3cc(NS(=O)(=O)c4ccc(F)cc4)ccc3O[C@@H]2[C@H](CO)O1	DENV2 CPE inconclusive
COc1ccc(S(=O)(=O)Nc2ccc3c(c2)C(=O)N([C@H](C)CO)C[C@H](C)[C@@H](CN(C)C(=O)CCC(F)(F)F)OCCCC[C@H](C)O3)cc1	none
Cc1noc(C)c1NC(=O)N(C)C[C@@H]1Oc2ccc(NC(=O)c3ccncc3)cc2C(=O)N([C@@H](C)CO)C[C@H]1C	none
Cc1noc(C)c1S(=O)(=O)N(C)C[C@H]1OCCCC[C@H](C)Oc2ccc(NS(=O)(=O)c3ccc(Cl)cc3)cc2C(=O)N([C@H](C)CO)C[C@@H]1C	DENV2 CPE inconclusive
C[C@@H]1CN([C@@H](C)CO)C(=O)c2cc(NC(=O)c3ccccc3)ccc2O[C@@H](C)CCCCO[C@H]1CN(C)C(=O)CCC(F)(F)F	none
CN(C)CC(=O)N1[C@H](CO)[C@H](c2ccccc2)C12CN(CCC(F)(F)F)C2	DENV2 CPE 21 (no result: Cneo AK release, miR-122 sensor)
CSc1ccc(-c2nc(CSCC(=O)N3CCOCC3)c(C)o2)cc1	none (no result: DENV2 CPE, E-selectin induc)
C[C@H](CO)N1C[C@H](C)[C@H](CN(C)C(=O)Nc2cccc3ccccc23)Oc2ccc(NC(=O)C3CC3)cc2CC1=O	none (no result: Cneo AK release, DENV2 CPE)
COc1cccc(S(=O)(=O)N2C[C@@H](O)COC[C@H]3O[C@H](CC(=O)Nc4ccccc4)CC[C@@H]32)c1	Cneo AK release 112
